Results on 15 compounds are retold here after ChEMBL document CHEMBL1155063 (Bioorg Med Chem, 2008).

Series [1] in a line: Cytotoxicity against human H1299 cells at 100 uM after 48 hrs by MTT assay realtive to control. Conditions: NCI-H1299, 48 h. The format is functional. In a few lines:
(§1)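 H1299 non-small-cell lung cells were kept in RPMI 1640 with 10% FBS and penicillin/streptomycin at 37 °C under 5% CO2. About 2 × 10^3 cells per well were pre-incubated for 24 h. Compound was added from freshly made DMSO solution diluted in complete medium and left for 48 h. MTT was then added for 4 h at 37 °C, followed by 20% SDS/50% DMF lysis buffer for 16 h at 37 °C, and absorbance read at 550 nm.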

Series [2] in a line: Cytotoxicity against human H1299 cells at 10 uM after 48 hrs by MTT assay realtive to control. The format is functional. Conditions: NCI-H1299, 48 h. In a few lines:
as §1
In general terms: Tetrazolium dyes change colour on reduction, which living cells bring about.

Series [3] can be described thus: Cytotoxicity against human TERT immortalized BJ1 cells at 100 uM after 48 hrs by MTT assay relative to control. In kind it is cell-based, BJ. In a few lines:
(§2)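 hTERT-immortalized BJ1 fibroblasts were grown in DMEM with 10% FCS, 1 mM pyruvate and 4 mM […]. Cells (about 2 × 10^3 per well) were seeded and held 24 h at 37 °C. Compounds were freshly dissolved in DMSO, diluted into medium and left on the cells 48 h. MTT was added for 4 h, then SDS/DMF lysis buffer for 16 h. Absorbance was read at 550 nm and expressed relative to untreated cells (100%).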

The nature of series [4]: Cytotoxicity against human TERT immortalized BJ1 cells at 10 uM after 48 hrs by MTT assay relative to control. The format is cell-based, BJ. In a few lines: as §2
A short description of series [5]: Cytotoxicity against human TERT immortalized BJ1 cells at 1 uM after 48 hrs by MTT assay relative to control. The format is cell-based, BJ. In a few lines:
as §2

Series [6] can be described thus: Cell viability of human H1299 cells at 1 uM after 48 hrs by MTT assay relative to control. Conditions: NCI-H1299, 48 h.
For series [7], the target named is T1, Telomerase reverse transcriptase (Homo sapiens, UniProt O14746). The experiment in a line: Effect on human TERT expressed in H1299 cells at 1 uM after 24 hrs by SEAP assay relative to control.
Series [8] has as its target T1, Telomerase reverse transcriptase. Nature of the series: Effect on human TERT expressed in H1299 cells at 10 uM after 24 hrs by SEAP assay relative to control.
For series [9] the target is unchanged. Nature of the series: Effect on human TERT expressed in H1299 cells at 100 uM after 24 hrs by SEAP assay relative to control.
The target is the same in series [10]. Nature of the series: Effect on human TERT expressed in BJ1 cells at 1 uM after 24 hrs by SEAP assay realtive to control. The conditions noted are these: BJ.
The target is the same in series [11]. The experiment in a line: Effect on human TERT expressed in BJ1 cells at 10 uM after 24 hrs by SEAP assay relative to control. The conditions noted are these: BJ.
Series [12] has the same target. The experiment in a line: Effect on human TERT expressed in BJ1 cells at 100 uM after 24 hrs by SEAP assay relative to control. The conditions noted are these: BJ.

T1 sequence (O14746 whole entry): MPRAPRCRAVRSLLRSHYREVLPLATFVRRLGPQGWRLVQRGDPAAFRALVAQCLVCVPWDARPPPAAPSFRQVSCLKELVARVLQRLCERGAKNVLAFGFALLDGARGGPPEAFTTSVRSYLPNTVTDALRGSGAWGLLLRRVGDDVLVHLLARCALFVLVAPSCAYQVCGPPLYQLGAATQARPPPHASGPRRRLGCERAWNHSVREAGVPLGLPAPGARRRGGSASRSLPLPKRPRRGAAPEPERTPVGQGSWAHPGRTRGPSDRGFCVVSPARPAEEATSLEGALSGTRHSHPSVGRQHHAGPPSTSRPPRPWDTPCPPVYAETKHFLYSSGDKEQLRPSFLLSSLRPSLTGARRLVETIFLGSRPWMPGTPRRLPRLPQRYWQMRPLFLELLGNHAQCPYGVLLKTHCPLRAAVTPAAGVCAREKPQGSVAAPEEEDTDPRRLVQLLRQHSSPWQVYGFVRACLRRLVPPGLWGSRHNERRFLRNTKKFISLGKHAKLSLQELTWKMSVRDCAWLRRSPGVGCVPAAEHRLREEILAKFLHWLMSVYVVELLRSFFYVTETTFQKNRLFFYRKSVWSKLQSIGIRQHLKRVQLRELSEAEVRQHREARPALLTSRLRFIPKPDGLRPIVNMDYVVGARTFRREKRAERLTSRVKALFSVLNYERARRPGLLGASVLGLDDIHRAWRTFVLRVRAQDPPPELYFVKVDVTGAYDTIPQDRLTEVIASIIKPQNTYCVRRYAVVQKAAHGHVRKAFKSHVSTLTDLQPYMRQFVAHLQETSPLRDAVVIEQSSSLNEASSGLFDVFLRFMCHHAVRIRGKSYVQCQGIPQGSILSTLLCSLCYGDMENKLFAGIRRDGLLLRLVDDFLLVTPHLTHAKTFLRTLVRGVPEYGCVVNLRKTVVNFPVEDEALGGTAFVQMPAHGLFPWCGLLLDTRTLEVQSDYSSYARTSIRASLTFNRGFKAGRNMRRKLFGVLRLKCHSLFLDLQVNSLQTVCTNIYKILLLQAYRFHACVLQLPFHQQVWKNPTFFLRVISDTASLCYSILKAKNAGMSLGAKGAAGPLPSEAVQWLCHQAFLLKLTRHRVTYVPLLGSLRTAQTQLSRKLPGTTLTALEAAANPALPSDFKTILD

In the case of `CCCC(=O)Nc1ccc2c(c1)C(=O)c1cc(NC(=O)CCC)ccc1C2=O`, in [1], the viability (in general, a read-out of living cells in per cent, often relative to untreated cells) at 100 µM came out at 40%. In addition, the viability at 10 µM in [2] was 59%. For the same compound, the viability at 48 h, 100 µM in [3] stood at 50%. In addition, the viability at 48 h, 10 µM in series [4] was determined as 51%. Besides, in [5], the viability at 48 h, 1 µM is 84%. Besides, the cell viability – broadly, a read-out of living cells in per cent, often relative to untreated cells – at 1 µM in series [6] turned out to be 93%. Also, the residual activity (in general, the signal under treatment as a percentage of the control signal) in series [7] stood at 90%; in series [8] it was 83%; in series [9], 83%.

With `O=C(CN1CCNCC1)Nc1ccc2c(c1)C(=O)c1cc(NC(=O)CN3CCNCC3)ccc1C2=O`, the viability at 100 µM in series [1] came to 88%. In series [2], the viability at 10 µM turned out to be 85%. Also, the viability at 48 h, 100 µM in series [3] amounted to 76%. Besides, the viability at 48 h, 10 µM in [4] is 85%. Also, in series [5], the viability at 48 h, 1 µM came to 88%. Besides, the cell viability at 1 µM in series [6] came out at 88%. The residual activity amounted to 89% in series [7], 72% in series [8] and 60% in series [9].

On to `O=C(Cc1ccccc1)Nc1ccc2c(c1)C(=O)c1cc(NC(=O)Cc3ccccc3)ccc1C2=O`, for which, in series [1], the viability at 100 µM came to 75%. Besides, in [2], the viability at 10 µM was 96%. Also, the viability at 48 h, 100 µM in series [3] turned out to be 86%. Also, the viability at 48 h, 10 µM in [4] is 80%. Further, the viability at 48 h, 1 µM in series [5] came out at 93%. In [6], the cell viability at 1 µM worked out at 106%. For the same compound, the residual activity in series [10] came to 85%; in series [11] it was 79%; in [7], 97%; in [12], 40%; in series [8] it was 91%; in series [9] it was 80%.

Turning to `O=C(CCc1ccccc1)Nc1ccc2c(c1)C(=O)c1cc(NC(=O)CCc3ccccc3)ccc1C2=O`, the viability at 100 µM in [1] is 76%. Further, the viability at 10 µM in series [2] is 94%. Besides, the viability at 48 h, 100 µM in series [3] worked out at 44%. In [4], the viability at 48 h, 10 µM amounted to 44%. In addition, in [5], the viability at 48 h, 1 µM came to 89%. In addition, the cell viability at 1 µM in series [6] is 102%. Besides, the residual activity in series [10] was 74%; in [11], 92%; in [7], 89%; in series [12], 43%; in [8], 79%; in [9] it was 61%.

As to `O=C1c2ccc(NC(=O)C3CCCCC3)cc2C(=O)c2cc(NC(=O)C3CCCCC3)ccc21`, the viability at 100 µM in [1] was 52%. The viability at 10 µM in [2] amounted to 63%. In [3], the viability at 48 h, 100 µM is 64%. The viability at 48 h, 10 µM in series [4] was 76%. Moreover, the viability at 48 h, 1 µM in series [5] worked out at 87%. For the same compound, the cell viability at 1 µM in [6] was found to be 90%. For the same compound, the residual activity in series [10] turned out to be 14%; in series [11], 14%; in [7] it was 96%; in series [12], 22%; in series [8] it was 93%; in series [9], 80%.

As to `CCCCNCC(=O)Nc1ccc2c(c1)C(=O)c1cc(NC(=O)CNCCCC)ccc1C2=O`, the viability at 100 µM in series [1] turned out to be 15%. Further, the viability at 10 µM in series [2] was 17%. Besides, the viability at 48 h, 100 µM in series [3] was found to be 43%. In addition, the viability at 48 h, 10 µM in [4] stood at 41%. Moreover, the viability at 48 h, 1 µM in series [5] turned out to be 103%. In addition, the cell viability at 1 µM in series [6] stood at 91%. Besides, the residual activity in [10] was determined as 27%; in [11], 24%; in series [7], 77%; in [12] it was 80%; in series [8] it was 26%; in series [9], 20%.

As to `CCN(CC)CC(=O)Nc1ccc2c(c1)C(=O)c1cc(NC(=O)CN(CC)CC)ccc1C2=O`, in [1], the viability at 100 µM was found to be 25%. The viability at 10 µM in series [2] is 47%. In addition, in [3], the viability at 48 h, 100 µM worked out at 50%. Besides, the viability at 48 h, 10 µM in series [4] came out at 67%. In addition, in series [5], the viability at 48 h, 1 µM came to 116%. Besides, the cell viability at 1 µM in series [6] amounted to 101%. Moreover, the residual activity in series [10] was 26%; in series [11] it was 131%; in series [7] it was 90%; in [12] it was 116%; in [8], 61%; in [9] it was 37%.

On to `O=C(CCl)Nc1ccc2c(c1)C(=O)c1cc(NC(=O)CCl)ccc1C2=O`, for which the viability at 100 µM in series [1] came out at 1%. Moreover, the viability at 10 µM in [2] was determined as 5%. Further, in series [3], the viability at 48 h, 100 µM is 88%. Moreover, in series [4], the viability at 48 h, 10 µM is 89%. The viability at 48 h, 1 µM in series [5] came out at 105%. Further, the cell viability at 1 µM in series [6] was 58%. Further, the residual activity is 69% in [11]; 72% in series [7]; 135% in series [12]; 40% in series [8]; 36% in series [9].

Turning to `O=C(CCCCl)Nc1ccc2c(c1)C(=O)c1cc(NC(=O)CCCCl)ccc1C2=O`, the viability at 100 µM in series [1] is 22%. Also, the viability at 10 µM in [2] is 40%. For the same compound, in [3], the viability at 48 h, 100 µM worked out at 58%. For the same compound, the viability at 48 h, 10 µM in [4] is 62%. Also, in [5], the viability at 48 h, 1 µM worked out at 72%. For the same compound, the cell viability at 1 µM in series [6] was found to be 84%. In addition, the residual activity was 13% in series [10]; 42% in series [11]; 88% in series [7]; 75% in series [12]; 86% in series [8]; 78% in series [9].

With `Nc1ccc2c(c1)C(=O)c1cc(N)ccc1C2=O`, in series [1], the viability at 100 µM was 65%. Further, the viability at 10 µM in [2] is 80%. The viability at 48 h, 100 µM in series [3] turned out to be 80%. Also, the viability at 48 h, 10 µM in series [4] turned out to be 83%. The viability at 48 h, 1 µM in [5] amounted to 95%. In addition, the cell viability at 1 µM in [6] worked out at 90%. Further, the residual activity was 87% in series [7], 75% in series [8] and 63% in series [9].

As to `O=C(Nc1ccc2c(c1)C(=O)c1cc(NC(=O)c3ccccc3)ccc1C2=O)c1ccccc1`, the viability at 100 µM in series [1] turned out to be 41%. In addition, the viability at 10 µM in series [2] is 47%. The viability at 48 h, 100 µM in series [3] was found to be 97%. Moreover, the viability at 48 h, 10 µM in series [4] turned out to be 85%. The viability at 48 h, 1 µM in series [5] was 92%. For the same compound, in [6], the cell viability at 1 µM turned out to be 71%. The residual activity in series [11] worked out at 72%; in series [7], 104%; in series [12], 36%; in series [8], 92%; in [9], 85%.

`O=C(CCCl)Nc1ccc2c(c1)C(=O)c1cc(NC(=O)CCCl)ccc1C2=O`: the viability at 100 µM in series [1] worked out at 29%. For the same compound, the viability at 10 µM in series [2] amounted to 44%. Besides, in [3], the viability at 48 h, 100 µM stood at 39%. The viability at 48 h, 10 µM in [4] amounted to 65%. Moreover, the viability at 48 h, 1 µM in series [5] is 77%. In [6], the cell viability at 1 µM was determined as 77%. The residual activity in series [7] worked out at 94%; in series [8], 94%; in series [9], 87%.

On to `CN1CCN(CCC(=O)Nc2ccc3c(c2)C(=O)c2cc(NC(=O)CCN4CCN(C)CC4)ccc2C3=O)CC1`, for which the viability at 100 µM in series [1] turned out to be 39%. In addition, the viability at 10 µM in series [2] is 80%. The viability at 48 h, 100 µM in [3] was 61%. Besides, the viability at 48 h, 10 µM in [4] is 80%. Further, the viability at 48 h, 1 µM in series [5] came to 95%. Further, the cell viability at 1 µM in series [6] came out at 95%. The residual activity worked out at 138% in series [11], 75% in series [7], 52% in [8] and 21% in [9].

`CCCNCC(=O)Nc1ccc2c(c1)C(=O)c1cc(NC(=O)CNCCC)ccc1C2=O`: the viability at 100 µM in [1] is 14%. The viability at 10 µM in series [2] is 54%. In series [3], the viability at 48 h, 100 µM came out at 42%. In addition, the viability at 48 h, 10 µM in series [4] is 44%. Moreover, in [5], the viability at 48 h, 1 µM is 96%. For the same compound, the cell viability at 1 µM in [6] stood at 89%. Further, the residual activity was found to be 73% in series [7], 44% in [8] and 24% in [9].

With `O=C(CN1CCCC1)Nc1ccc2c(c1)C(=O)c1cc(NC(=O)CN3CCCC3)ccc1C2=O`, in series [1], the viability at 100 µM came to 23%. The viability at 10 µM in [2] amounted to 52%. Also, in series [3], the viability at 48 h, 100 µM worked out at 39%. The viability at 48 h, 10 µM in series [4] stood at 60%. Moreover, in [5], the viability at 48 h, 1 µM is 99%. Besides, in series [6], the cell viability at 1 µM is 99%. Further, the residual activity was determined as 88% in [7], 48% in [8] and 30% in [9].
